In ChEMBL document CHEMBL3045615, “Synthesis and herbicidal evaluation of novel 3-[(alpha-hydroxy-substituted)benzylidene]pyrrolidine-2,4-diones” (J Agric Food Chem, 2005):

How the values were obtained:
Format in all cases: functional
[1] = tested on: Echinochloa crus-galli; assay: Herbicidal activity against Echinochloa crus-galli (barnyard grass) assessed as inhibition in green house at 1500 g/ha post-emergence treatment measured after 15 days; settings: 360 h
In short: (§1)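 Greenhouse pot test. Two replicates per treatment. Control was the same amount of water, N,N-dimethylformamide and Tween 20. Fresh weights were taken 15 days after treatment, and percentage inhibition was calculated relative to controls.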

[2] = tested on: Brassica rapa subsp. oleifera; assay: Herbicidal activity against Brassica rapa subsp. oleifera assessed as inhibition of root growth at 100 ug/ml at 28 +/- 1 degC measured after 65 hr by root test
In short: (§2)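 Rape seeds were presoaked 4 h in distilled water. About 15 seeds were placed per 6-cm Petri plate on filter paper pre-wetted with 2 mL inhibitor solution. Plates germinated in the dark for 65 h at 28 ± 1 °C. Root length of 10 roots per plate was measured and averaged. Result expressed as percentage inhibition.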

[3] = tested on: Brassica rapa subsp. oleifera; assay: Herbicidal activity against Brassica rapa subsp. oleifera assessed as inhibition of root growth at 10 ug/ml at 28 +/- 1 degC measured after 65 hr by root test; in short: as §2
[4] = tested on: Echinochloa crus-galli; assay: Herbicidal activity against Echinochloa crus-galli (barnyard grass) assessed as inhibition of seedling growth at 10 ug/ml at 28 +/- 1 degC measured after 65 hr by cup test
[5] = tested on: Brassica rapa subsp. oleifera; assay: Herbicidal activity against Brassica rapa subsp. oleifera assessed as inhibition in green house at 1500 g/ha post-emergence treatment measured after 15 days; settings: 360 h; in short: as §1
[6] = tested on: Digitaria sanguinalis; assay: Herbicidal activity against Digitaria sanguinalis (hairy crabgrass) assessed as inhibition in green house at 1500 g/ha pre-emergence treatment measured after 15 days; settings: 360 h; in short: as §1
[7] = tested on: Brassica rapa subsp. oleifera; assay: Herbicidal activity against Brassica rapa subsp. oleifera assessed as inhibition in green house at 1500 g/ha pre-emergence treatment measured after 15 days; settings: 360 h; in short: as §1
[8] = tested on: Amaranthus retroflexus; assay: Herbicidal activity against Amaranthus retroflexus assessed as inhibition in green house at 1500 g/ha post-emergence treatment measured after 15 days; settings: 360 h; in short: as §1
[9] = tested on: Echinochloa crus-galli; assay: Herbicidal activity against Echinochloa crus-galli (barnyard grass) assessed as inhibition in green house at 1500 g/ha pre-emergence treatment measured after 15 days; settings: 360 h; in short: as §1
[10] = tested on: Digitaria sanguinalis; assay: Herbicidal activity against Digitaria sanguinalis (hairy crabgrass) assessed as inhibition in green house at 1500 g/ha post-emergence treatment measured after 15 days; settings: 360 h; in short: as §1
[11] = tested on: Echinochloa crus-galli; assay: Herbicidal activity against Echinochloa crus-galli (barnyard grass) assessed as inhibition of seedling growth at 100 ug/ml at 28 +/- 1 degC measured after 65 hr by cup test
[12] = tested on: Amaranthus retroflexus; assay: Herbicidal activity against Amaranthus retroflexus assessed as inhibition in green house at 1500 g/ha pre-emergence treatment measured after 15 days; settings: 360 h; in short: as §1
[13] = tested on: Echinochloa crus-galli; assay: Herbicidal activity against Echinochloa crus-galli (barnyard grass) assessed as inhibition in green house at 750 g/ha pre-emergence treatment measured after 15 days; settings: 360 h; in short: as §1
[14] = tested on: Digitaria sanguinalis; assay: Herbicidal activity against Digitaria sanguinalis (hairy crabgrass) assessed as inhibition in green house at 750 g/ha pre-emergence treatment measured after 15 days; settings: 360 h; in short: as §1
[15] = tested on: Digitaria sanguinalis; assay: Herbicidal activity against Digitaria sanguinalis (hairy crabgrass) assessed as inhibition in green house at 375 g/ha pre-emergence treatment measured after 15 days; settings: 360 h; in short: as §1
[16] = tested on: Echinochloa crus-galli; assay: Herbicidal activity against Echinochloa crus-galli (barnyard grass) assessed as inhibition in green house at 375 g/ha pre-emergence treatment measured after 15 days; settings: 360 h; in short: as §1

| Structure (SMILES) | inhibition at 1500 g/ha [1] | inhibition at 100 µg/mL [2] | inhibition at 10 µg/mL [3] | inhibition at 10 µg/mL [4] | inhibition at 1500 g/ha [5] | inhibition at 1500 g/ha [6] | inhibition at 1500 g/ha [7] | inhibition at 1500 g/ha [8] | inhibition at 1500 g/ha [9] | inhibition at 1500 g/ha [10] | inhibition at 100 µg/mL [11] | inhibition at 1500 g/ha [12] | inhibition at 750 g/ha [13] | inhibition at 750 g/ha [14] | inhibition at 375 g/ha [15] | inhibition at 375 g/ha [16] |
| --- | --- | --- | --- | --- | --- | --- | --- | --- | --- | --- | --- | --- | --- | --- | --- | --- |
| CC(C)N1CC(=O)/C(=C(/O)c2cccc(Oc3ccccc3)c2)C1=O | 0% | 81% | 0% | 57% | 0% | 0% | 0% | 9% | 0% | 0% | 67% | 0% | – | – | – | – |
| COc1cc(/C(O)=C2\C(=O)CN(C(C)C)C2=O)cc(OC)c1OC | – | 69% | 61% | 0% | – | – | – | – | – | – | 0% | – | – | – | – | – |
| COCCOCOc1cccc(/C(O)=C2\C(=O)CN(C3CC3)C2=O)c1 | – | 35% | 0% | 4% | – | – | – | – | – | – | 33% | – | – | – | – | – |
| COCCOCOc1ccc(/C(O)=C2\C(=O)CN(C3CC3)C2=O)cc1 | – | 51% | 19% | 0% | – | – | – | – | – | – | 12% | – | – | – | – | – |
| Cc1ccc(/C(O)=C2\C(=O)CN(C(C)C)C2=O)c(C)c1 | 66% | 54% | 10% | 74% | 16% | – | 20% | 0% | 71% | – | 76% | 13% | – | – | – | – |
| COCCOCOc1ccccc1/C(O)=C1\C(=O)CN(C(C)C)C1=O | – | 28% | 7% | 17% | – | – | – | – | – | – | 52% | – | – | – | – | – |
| CC(C)(C)c1ccc(/C(O)=C2\C(=O)CN(C(C)(C)C)C2=O)cc1 | – | 79% | 64% | 4% | – | – | – | – | – | – | 18% | – | – | – | – | – |
| Cc1ccc(/C(O)=C2\C(=O)CN(C(C)C)C2=O)cc1 | 67% | 86% | 8% | 77% | 20% | – | 24% | 0% | 77% | – | 78% | 11% | 22% | 0% | – | – |
| COc1ccc(/C(O)=C2\C(=O)CN(C(C)C)C2=O)cc1 | 75% | 71% | 12% | 80% | 6% | – | 0% | 0% | 98% | – | 80% | 11% | 92% | 54% | 38% | 20% |
| CCCCCc1ccc(/C(O)=C2\C(=O)CN(C(C)C)C2=O)cc1 | – | 29% | 14% | 5.7% | – | – | – | – | – | – | 12% | – | – | – | – | – |
| CC(C)c1ccc(/C(O)=C2\C(=O)CN(C(C)C)C2=O)cc1 | – | 74% | 0% | 0% | – | – | – | – | – | – | 39% | – | – | – | – | – |
| COc1ccc(/C(O)=C2\C(=O)CN(C(C)(C)C)C2=O)cc1OC | – | 70% | 58% | 0% | – | – | – | – | – | – | 59% | – | – | – | – | – |
| Cc1ccccc1/C(O)=C1\C(=O)CN(C(C)C)C1=O | 76% | 62% | 15% | 77% | 44% | – | 0% | 0% | 84% | – | 77% | 50% | 68% | 66% | 30% | 43% |
| Cc1ccc(/C(O)=C2\C(=O)CN(C(C)(C)C)C2=O)cc1 | – | 88% | 14% | 36% | – | – | – | – | – | – | 48% | – | – | – | – | – |
| CCCc1ccc(/C(O)=C2\C(=O)CN(C3CC3)C2=O)cc1 | – | 75% | 0% | 8% | – | – | – | – | – | – | 41% | – | – | – | – | – |
| COc1cc(/C(O)=C2\C(=O)CN(C3CC3)C2=O)cc(OC)c1OC | – | 60% | 45% | 4% | – | – | – | – | – | – | 26% | – | – | – | – | – |

| Structure (SMILES) | inhibition at 1500 g/ha [1] | inhibition at 100 µg/mL [2] | inhibition at 10 µg/mL [3] | inhibition at 10 µg/mL [4] | inhibition at 1500 g/ha [5] | inhibition at 1500 g/ha [6] | inhibition at 1500 g/ha [7] | inhibition at 1500 g/ha [8] | inhibition at 1500 g/ha [9] | inhibition at 1500 g/ha [10] | inhibition at 100 µg/mL [11] | inhibition at 1500 g/ha [12] | inhibition at 750 g/ha [13] | inhibition at 750 g/ha [14] | inhibition at 375 g/ha [15] | inhibition at 375 g/ha [16] |
| --- | --- | --- | --- | --- | --- | --- | --- | --- | --- | --- | --- | --- | --- | --- | --- | --- |
| COc1ccc(/C(O)=C2\C(=O)CN(C3CC3)C2=O)cc1OC | 3% | 72% | 69% | 0% | 0% | 11% | 0% | 0% | 0% | 0% | 65% | 0% | – | – | – | – |
| CC(C)N1CC(=O)/C(=C(/O)c2ccc(C(C)(C)C)cc2)C1=O | – | 85% | 0% | 28% | – | – | – | – | – | – | 44% | – | – | – | – | – |
| COc1ccc(/C(O)=C2\C(=O)CN(C(C)(C)C)C2=O)cc1 | 66% | 78% | 5% | 79% | 0% | – | 21% | 0% | 93% | – | 80% | 23% | 73% | 58% | 8% | 0% |
| CC(C)c1ccc(/C(O)=C2\C(=O)CN(C(C)(C)C)C2=O)cc1 | – | 83% | 75% | 10% | – | – | – | – | – | – | 18% | – | – | – | – | – |
| Cc1cc(C)cc(/C(O)=C2\C(=O)CN(C(C)C)C2=O)c1 | – | 81% | 3% | 22% | – | – | – | – | – | – | 42% | – | – | – | – | – |
| Cc1cc(C)cc(/C(O)=C2\C(=O)CN(C3CC3)C2=O)c1 | – | 86% | 70% | 0% | – | – | – | – | – | – | 29% | – | – | – | – | – |
| CCCCCc1ccc(/C(O)=C2\C(=O)CN(C3CC3)C2=O)cc1 | – | 57% | 0% | 5% | – | – | – | – | – | – | 23% | – | – | – | – | – |
| COCCOCOc1ccc(/C(O)=C2\C(=O)CN(C(C)C)C2=O)cc1 | – | 51% | 19% | 0% | – | – | – | – | – | – | 21% | – | – | – | – | – |
| Cc1cc(C)cc(/C(O)=C2\C(=O)CN(C(C)(C)C)C2=O)c1 | – | 82% | 41% | 1% | – | – | – | – | – | – | 40% | – | – | – | – | – |
| COc1cc(OC)c(/C(O)=C2\C(=O)CN(C(C)C)C2=O)cc1OC | – | 62% | 60% | 0% | – | – | – | – | – | – | 64% | – | – | – | – | – |
| CCCc1ccc(/C(O)=C2\C(=O)CN(C(C)C)C2=O)cc1 | – | 86% | 60% | 27% | – | – | – | – | – | – | 57% | – | – | – | – | – |
| COc1ccc(/C(O)=C2\C(=O)CN(C(C)C)C2=O)cc1OC | – | 34% | 24% | 68% | – | – | – | – | – | – | 76% | – | – | – | – | – |
| COc1ccccc1/C(O)=C1\C(=O)CN(C(C)C)C1=O | 87% | 59% | 3% | 77% | 21% | – | 0% | 0% | 93% | – | 78% | 16% | – | – | – | – |
| COc1ccc(/C(O)=C2\C(=O)CN(C3CC3)C2=O)c(OC)c1 | – | 77% | 16% | 78% | – | – | – | – | – | – | 79% | – | – | – | – | – |
| COCCOCOc1cccc(/C(O)=C2\C(=O)CN(C(C)C)C2=O)c1 | – | 10% | 0% | 8% | – | – | – | – | – | – | 74% | – | – | – | – | – |
